Screening results deposited in PubChem BioAssay by Sanford-Burnham Center for Chemical Genomics.
Hits are enriched below; roughly 2.3% of the tested compounds scored in any of these assays.
Scp-1 inhibitor: Scp-1 (human) phosphatase inhibition; Recombinant Scp1, phosphopeptide, malachite green phosphate absorbance; inhibition, % at 20 µM; hit rate 0.88% among 340,000; AID 493091;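 active = inhibition above about 50% at 20 µM, limit read from the data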;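 note: plate controls were DMSO wells with enzyme for no effect and wells lacking enzyme for full effect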
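Assay system: SCP-1 catalytic fragment, aa 76-261 | Buffer or medium: Tris acetate buffer pH 5.5 with MgCl2 and Tween-20 | Compound: One concentration, 20 µM, with 1.0% DMSO | Also added: Phospho 17-mer peptide substrate | Signal: Absorbance at 630 nm | Incubation: 45 min enzyme reaction at room temperature | Measure: % inhibition of SCP-1 phosphate liberation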
DNMT1 inh: inhibitors of human DNMT1; P26358; DNMT1 molecular beacon, Hinp1I cleavage, fluorescence; inhibition (reported as % activation of signal), % at 10 µM; hit rate 0.83% among 360,000; in the data active = inhibition above about 50%
LMPTP block: LMPTP (human) inhibition; P24666; inhibition, % at 20 µM; recombinant LMPTP-A, OMFP fluorogenic substrate, fluorescence intensity; hit rate 0.22% among 360,000;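 active = compounds that cut the enzyme signal by at least half of the control window in the single-dose screen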;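 note: plate controls were DMSO wells with enzyme plus substrate for no effect and substrate without enzyme for full effect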
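Assay system: LMPTP-A phosphatase enzyme | Input: 0.625 nM enzyme | Also added: Fluorogenic phosphatase substrate OMFP at 400 µM final | Compound dosing: One test concentration per compound, 20 µM, with 3% DMSO overall | Schedule: 50 min enzyme reaction at room temperature, protected from light | Signal: Fluorescence intensity | Benchmarks: no-enzyme and uninhibited controls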
NadD inh: NadD (S. aureus) enzyme inhibition. purified NadD enzyme, colorimetric absorbance read-out. inhibition, % at 20 µM. hit rate 0.78% among 360,000; in the data active = inhibition above about 26%
SUMO1 PPI mod: modulators of human SUMO1-mediated protein-protein interactions. P63165. SUMO1 binding to a labelled peptide, TR-FRET, 1 h. inhibition, % at 20 µM. hit rate 0.33% among 360,000. AID 602429; in the data active = inhibition above about 37%
Target sequence (P63165 whole entry, looked up): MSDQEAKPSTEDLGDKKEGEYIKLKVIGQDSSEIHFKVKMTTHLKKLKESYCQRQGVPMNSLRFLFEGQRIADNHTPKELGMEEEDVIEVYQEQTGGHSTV
STEP inh: blocks human striatal-enriched tyrosine phosphatase; hit rate 0.25% among 360,000; P54829; inhibition, % at 20 µM; recombinant STEP, OMFP fluorogenic substrate, fluorescence;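 active = inhibition at 20 µM, scaled per plate between control wells, above about 37%, limit read from the data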;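 note: 0% = DMSO with enzyme and substrate and 100% = substrate only without enzyme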
Target sequence (P54829 whole entry, looked up): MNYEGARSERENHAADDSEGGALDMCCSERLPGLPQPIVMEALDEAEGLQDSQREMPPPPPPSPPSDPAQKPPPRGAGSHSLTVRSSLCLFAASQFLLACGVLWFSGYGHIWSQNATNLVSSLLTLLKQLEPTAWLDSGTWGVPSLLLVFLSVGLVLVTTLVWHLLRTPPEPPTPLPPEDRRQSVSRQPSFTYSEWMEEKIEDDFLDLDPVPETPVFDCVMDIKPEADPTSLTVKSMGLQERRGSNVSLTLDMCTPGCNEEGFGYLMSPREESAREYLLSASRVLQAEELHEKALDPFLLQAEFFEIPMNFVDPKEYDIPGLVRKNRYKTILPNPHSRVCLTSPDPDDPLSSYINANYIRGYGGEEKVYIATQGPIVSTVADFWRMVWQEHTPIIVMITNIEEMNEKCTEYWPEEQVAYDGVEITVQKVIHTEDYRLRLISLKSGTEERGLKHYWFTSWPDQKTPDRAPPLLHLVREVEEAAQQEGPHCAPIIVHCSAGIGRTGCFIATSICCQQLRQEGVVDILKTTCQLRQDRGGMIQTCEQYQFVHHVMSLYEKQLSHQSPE
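Also added – OMFP at 25 µM · Test system – STEP tyrosine phosphatase · Technique – FITC-channel fluorescence of OMFP product · Schedule – 20 min at room temperature, dark · Evaluation – control-normalized % inhibition with plate pattern correction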
NadD inh conf: confirmation of Staphylococcus aureus NadD inhibitors; hit rate 13% among 2,000; purified S. aureus NadD, colorimetric enzyme assay; AID 624309; shares compounds with NadD inh; inhibition, % at 20 µM; in the data active = inhibition mostly above about 42%, no sharp cut-off; inactive = mostly below about 42%
* marks the source's active call; other numbers are inactive results; . = not tested or not shown.

SMILES	Scp-1 inhibitor	DNMT1 inh	LMPTP block	NadD inh	SUMO1 PPI mod	STEP inh	NadD inh conf
Cc1ccc(OCCOc2ccc(Br)cc2)c([N+](=O)[O-])n1	-2.7	3.2	1.1	-6.1	-21.8	-0.8	.
O=C(CSc1nnc2scc(-c3ccccc3)n12)Nc1nsc(-c2ccc(Cl)cc2)n1	20.1	48.1	38.5	41.0*	7.3	13.8	10.1
S=c1[nH]nc(-c2cc(-c3ccccc3)n[nH]2)n1/N=C/c1ccc(Cl)cc1	-3.6	35.9	0.8	26.3*	2.6	2.1	39.1
COC(=O)C(C(=O)OC)c1ccccc1CNS(=O)(=O)c1ccc(C)cc1	.	.	-2.4	.	-3.0	.	.
Cn1nc(SCC(=O)O)sc1=S	0.2	5.5	-1.4	10.2	-5.6	-1.2	.
COc1ccc(-c2ccc(-c3nc4c(c(=O)[nH]c(=O)n4Cc4ccccc4)n3C)o2)c([N+](=O)[O-])c1	-8.9	23.0	1.9	52.4*	-3.6	9.1	9.0
CC(Nc1nc(=S)nc(Nc2ccc(F)cc2)[nH]1)c1ccccc1 (configuration not stated)	-3.5	-2.4	3.9	31.2*	11.7	3.7	36.8
NC(=S)N/N=C/c1ccc(-c2ccc(Cl)c(Cl)c2)o1	8.5	-6.6	0.8	39.5*	-4.4	-0.7	12.4
O=C(Cc1ccccc1)Nc1ncnc2c1C(c1ccccc1)c1c(ccc3ccccc13)O2 (configuration not stated)	-4.9	-1.9	3.8	31.6*	-2.9	-0.2	31.3
C#CCN(C[C@H]1[C@H](OC(=O)NCc2ccccc2)[C@H](OC(=O)NCc2ccccc2)C[C@H]2C(=O)N(c3ccccc3)C(=O)[C@@H]12)S(=O)(=O)c1ccc(C)cc1	.	-4.6	0.5	34.8*	-3.7	2.4	48.2*
COc1ccc(Br)cc1/C=N/NC(=O)c1nc(-c2ccccc2)n2c1CCCCC2	0.4	-2.4	13.0	39.2*	-0.8	6.1	12.6
O=c1c(/C=N/Nc2ccccc2)c(Sc2nnnn2-c2ccccc2)nc2ccccn12	-7.3	-4.6	3.9	30.6*	-22.3	-17.4	6.0
CCCCCCCCn1c2c(c(=N)c3ccccc31)CCC2	-3.2	5.4	6.4	11.2	-3.6	9.7	.
Cc1cccn2c(=O)c(/C=C(\C#N)S(=O)(=O)c3ccccc3)c(N3CCN(c4ccccc4)CC3)nc12	6.8	2.6	2.3	43.4*	1.9	1.0	0.7
CC(Nc1nc(-c2cccnc2)nc2ccccc12)c1ccccc1 (configuration not stated)	.	-1.8	21.1	-0.6	6.9	2.8	.
CCn1c2ccccc2c2cc(/C=N/n3c(-c4cc(C)[nH]n4)n[nH]c3=S)ccc21	3.8	-3.5	4.1	61.7*	10.1	0.1	63.5*
O=[N+]([O-])c1ccccc1N/N=C\c1ccccc1Cl	-7.7	2.3	-1.4	-3.2	-2.6	2.3	.
CC(O)C(NS(=O)(=O)c1ccc(Cl)cc1)C(=O)OCCOc1ccc(F)cc1 (configuration not stated)	.	3.2	0.7	-0.2	-2.7	-1.1	.
Cn1cccc1/C=N/NC(=O)c1cc2ccccc2cc1O	11.7	-3.2	2.3	7.4	-14.1	2.5	.
C#CCN(C[C@H]1[C@H](OC(=O)NCC2CCCCC2)[C@H](OC(=O)NCC2CCCCC2)C[C@H]2C(=O)N(c3ccccc3)C(=O)[C@@H]12)S(=O)(=O)c1ccc(C)cc1	.	0.7	-2.3	36.6*	3.9	2.2	20.9
O=C(OCC(=O)N1CCNC1=O)c1ccccc1Cl	.	9.3	-1.9	5.6	3.3	-2.3	.
COc1ccccc1-c1cc(C(=O)N/N=C/C=C/c2ccccc2[N+](=O)[O-])c2ccccc2n1	8.1	-5.8	1.4	38.2*	-3.9	0.7	29.7
O=C(NCCCc1ccccc1)c1ccc([N+](=O)[O-])cc1Cl	0.3	-0.5	-0.3	-4.1	-33.8	-1.8	.
CC(C)C[C@@H](CN1CCCC1CN1C(=S)NC[C@@H]1Cc1ccccc1)N1C[C@H](Cc2ccc(O)cc2)N(CCc2ccccc2)C1=S (some centres not stated)	.	.	4.0	45.2*	5.0	.	12.5
Cc1ccc(Cl)cc1N1C(=O)CC(Sc2ccccc2N)C1=O (configuration not stated)	.	20.6	-1.0	4.0	6.1	-3.2	.
SMILES	Scp-1 inhibitor	DNMT1 inh	LMPTP block	NadD inh	SUMO1 PPI mod	STEP inh	NadD inh conf
CN(CC(=O)Nc1cccc(S(=O)(=O)N2CCCC2)c1)CC(=O)Nc1ccc(Cl)c(C(F)(F)F)c1	-4.8	-6.9	-5.2	-0.5	-18.9	-3.8	.
CCS(=O)(=O)c1nn2c(N)c(/C=C3/C=CC(=O)C(OC)=C3)c(=O)nc2s1	-7.8	1.9	0.3	-3.0	-16.6	-0.4	.
C=CCn1c(=NC(=O)c2cc(Cl)sc2Cl)sc2cc(S(N)(=O)=O)ccc21	-7.6	16.9	0.6	17.0	-5.2	-0.7	.
S=C(NCCc1ccccc1)Nc1ccc(Br)cn1	-10.7	1.8	0.4	-1.5	0.2	-3.5	.
Cc1cc(C)cc(NC(=O)C(OC(=O)c2ccc(NC(=O)CC#N)cc2)c2ccccc2)c1 (configuration not stated)	-12.8	-13.3	3.7	40.0*	3.8	-2.7	44.8*
CCCCn1c(-c2ccc(C(C)(C)C)cc2)nc2cc3[nH]c(=O)c(C(C)C)nc3cc21	5.2	-22.0	2.9	35.7*	-0.2	3.4	4.3
O=C(NCC1CCCO1)c1ccc(NS(=O)(=O)c2ccccc2)cc1 (configuration not stated)	3.4	0.3	0.1	0.2	-0.8	0.2	.
Cc1cc(N2CCN(c3nc(-c4ccc([N+](=O)[O-])cc4)cs3)CC2)c2ccccc2n1	4.1	-14.3	95.4*	28.3*	-7.0	4.3	-12.7
O=c1cc(CSc2nc(NCc3ccc(Cl)cc3)c3ccccc3n2)nc2ccc(Cl)cn12	22.0	-0.1	7.8	32.8*	-9.2	-1.8	14.8
CC[C@@H]1CCC[C@@H](O)[C@@H](C)C(=O)O[C@H](C)[C@@H](C)C/C=C(C)/C(OC)=C\C(=O)N(C)C([C@@H](C)CC)C(=O)N(C)[C@@H](C(C)C)C(=O)N(C)[C@@H](COC)C(=O)N2CCC[C@H]2C(=O)N(C)[C@@H](C(C)C)C(=O)N2CCC[C@H]2C(=O)O1 (some centres not stated)	.	-27.2	-0.7	-12.0	-0.5	1.7	.
Cc1ccc(C(=O)NCC(=O)OCC(=O)N(CC(C)C)c2c(N)n(Cc3ccccc3)c(=O)[nH]c2=O)s1	.	-0.2	-1.8	0.7	-1.9	-0.6	.
